In ChEMBL document CHEMBL1138050, “Furan-2-ylmethylene thiazolidinediones as novel, potent, and selective inhibitors of phosphoinositide 3-kinase gamma” (J Med Chem, 2006):
Calls of active or inactive are those of the source. The calls are words filed in the database; no cut-off is given here.

Tests used:
[1] = system: RAW264.7; test: Inhibition of C5a-mediated PKB/Akt phosphorylation in mouse Raw264 macrophage; assay type: functional, cell-based
Summary of the method: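 Raw-264 murine macrophages starved 3 h in serum-free medium, pretreated 30 min with inhibitor or DMSO, then stimulated 5 min with 50 nM C5a. Phospho-Ser-473 Akt measured by ELISA. Concentration-response; IC50. Mean ± standard deviation of four independent experiments done in triplicate.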

[2] = target: T1, Phosphatidylinositol 4,5-bisphosphate 3-kinase catalytic subunit gamma isoform (Homo sapiens, UniProt P48736); test: Inhibition of human PI3Kgamma
Target sequence in this assay (P48736 whole entry, canonical isoform): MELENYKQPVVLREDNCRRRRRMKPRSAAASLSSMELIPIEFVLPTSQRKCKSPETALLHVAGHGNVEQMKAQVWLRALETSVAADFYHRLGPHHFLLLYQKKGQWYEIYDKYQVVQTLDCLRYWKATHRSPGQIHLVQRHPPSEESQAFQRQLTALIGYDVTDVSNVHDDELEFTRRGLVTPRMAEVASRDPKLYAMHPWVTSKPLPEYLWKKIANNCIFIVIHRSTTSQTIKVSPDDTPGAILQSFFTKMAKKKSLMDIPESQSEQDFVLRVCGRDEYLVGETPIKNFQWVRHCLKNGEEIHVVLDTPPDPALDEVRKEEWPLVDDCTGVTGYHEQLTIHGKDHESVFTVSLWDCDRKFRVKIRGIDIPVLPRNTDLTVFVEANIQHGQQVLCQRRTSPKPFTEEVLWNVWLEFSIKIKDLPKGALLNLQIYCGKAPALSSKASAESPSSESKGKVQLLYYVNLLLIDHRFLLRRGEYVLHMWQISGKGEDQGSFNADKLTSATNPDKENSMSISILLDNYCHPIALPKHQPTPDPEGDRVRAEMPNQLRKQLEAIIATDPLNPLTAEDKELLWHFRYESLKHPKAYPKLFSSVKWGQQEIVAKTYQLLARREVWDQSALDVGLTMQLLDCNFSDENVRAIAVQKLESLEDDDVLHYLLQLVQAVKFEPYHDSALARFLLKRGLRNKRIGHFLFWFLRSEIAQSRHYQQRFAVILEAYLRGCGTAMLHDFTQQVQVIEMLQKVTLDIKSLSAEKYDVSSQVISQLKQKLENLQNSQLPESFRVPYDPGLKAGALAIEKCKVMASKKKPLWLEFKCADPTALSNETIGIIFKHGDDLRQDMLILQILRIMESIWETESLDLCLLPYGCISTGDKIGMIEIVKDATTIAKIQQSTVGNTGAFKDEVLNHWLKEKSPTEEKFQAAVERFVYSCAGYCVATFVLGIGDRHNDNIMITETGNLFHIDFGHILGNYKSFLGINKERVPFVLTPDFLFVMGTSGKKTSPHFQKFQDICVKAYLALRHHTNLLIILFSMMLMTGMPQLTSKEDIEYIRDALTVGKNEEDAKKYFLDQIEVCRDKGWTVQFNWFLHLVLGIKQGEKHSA

[3] = target: Phosphatidylinositol 4,5-bisphosphate 3-kinase catalytic subunit alpha isoform (Homo sapiens, UniProt P42336); test: Inhibition of human PI3Kalpha
Phosphatidylinositol 4,5-bisphosphate 3-kinase catalytic subunit alpha isoform, sequence (P42336 whole entry, canonical isoform): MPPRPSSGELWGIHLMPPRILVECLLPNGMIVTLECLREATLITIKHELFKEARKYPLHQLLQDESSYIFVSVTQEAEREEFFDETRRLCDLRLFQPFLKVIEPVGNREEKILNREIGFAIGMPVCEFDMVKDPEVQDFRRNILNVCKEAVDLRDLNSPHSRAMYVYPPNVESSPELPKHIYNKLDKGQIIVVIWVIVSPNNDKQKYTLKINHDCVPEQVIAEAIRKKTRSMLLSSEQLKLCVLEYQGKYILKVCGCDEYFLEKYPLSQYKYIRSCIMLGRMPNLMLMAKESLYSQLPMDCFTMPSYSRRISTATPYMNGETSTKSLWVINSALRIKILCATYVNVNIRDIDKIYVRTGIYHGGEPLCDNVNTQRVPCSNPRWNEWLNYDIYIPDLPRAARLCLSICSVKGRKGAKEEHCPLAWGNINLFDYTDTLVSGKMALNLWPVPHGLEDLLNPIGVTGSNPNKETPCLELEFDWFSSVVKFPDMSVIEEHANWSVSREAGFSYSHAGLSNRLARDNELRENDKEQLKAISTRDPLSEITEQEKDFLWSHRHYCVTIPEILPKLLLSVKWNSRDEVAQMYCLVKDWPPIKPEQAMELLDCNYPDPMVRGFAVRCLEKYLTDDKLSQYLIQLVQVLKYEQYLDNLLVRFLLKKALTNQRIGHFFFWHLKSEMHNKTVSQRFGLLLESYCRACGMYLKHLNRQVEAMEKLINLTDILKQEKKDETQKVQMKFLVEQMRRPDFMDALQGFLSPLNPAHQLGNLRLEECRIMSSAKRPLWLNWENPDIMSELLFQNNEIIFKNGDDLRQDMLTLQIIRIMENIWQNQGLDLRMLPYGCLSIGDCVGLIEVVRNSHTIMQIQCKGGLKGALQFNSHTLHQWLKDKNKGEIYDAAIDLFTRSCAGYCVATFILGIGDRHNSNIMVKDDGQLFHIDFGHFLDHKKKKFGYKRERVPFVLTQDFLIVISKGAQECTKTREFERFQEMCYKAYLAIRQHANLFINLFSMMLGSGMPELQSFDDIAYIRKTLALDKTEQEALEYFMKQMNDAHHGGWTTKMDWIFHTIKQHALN

[4] = target: T1, Phosphatidylinositol 4,5-bisphosphate 3-kinase catalytic subunit gamma isoform; test: Inhibition of human PI3Kgamma at 1 uM
Summary of the method: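 Primary screen of PI3Kγ lipid kinase (SPA, ATP/[γ33P]ATP with PtdIns substrate); percent inhibition at 1 µM compound.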
Target sequence in this assay (P48736 whole entry, looked up, canonical isoform): as the sequence (P48736 whole entry, canonical isoform) above

[5] = Dissociation constant, pKa of the compound; assay type: physicochemical
Summary of the method: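 UV-metric titration under argon at 25 ± 0.5 °C. 10 mM DMSO stock diluted into 0.15 M KCl containing 60, 50, 40 or 30 wt% MeOH, with 0.25 mM KH2PO4. Brought to pH 11.0 with 0.5 M KOH, then titrated with 0.5 M HCl to pH 4, at most 0.15 pH unit per step. UV 200-500 nm recorded after each addition; Yasuda-Shedlovsky extrapolation to zero cosolvent.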

[6] = target: T2, Phosphatidylinositol 4,5-bisphosphate 3-kinase catalytic subunit delta isoform (Homo sapiens, UniProt O00329); test: Inhibition of human PI3Kdelta
T2 sequence (O00329 whole entry): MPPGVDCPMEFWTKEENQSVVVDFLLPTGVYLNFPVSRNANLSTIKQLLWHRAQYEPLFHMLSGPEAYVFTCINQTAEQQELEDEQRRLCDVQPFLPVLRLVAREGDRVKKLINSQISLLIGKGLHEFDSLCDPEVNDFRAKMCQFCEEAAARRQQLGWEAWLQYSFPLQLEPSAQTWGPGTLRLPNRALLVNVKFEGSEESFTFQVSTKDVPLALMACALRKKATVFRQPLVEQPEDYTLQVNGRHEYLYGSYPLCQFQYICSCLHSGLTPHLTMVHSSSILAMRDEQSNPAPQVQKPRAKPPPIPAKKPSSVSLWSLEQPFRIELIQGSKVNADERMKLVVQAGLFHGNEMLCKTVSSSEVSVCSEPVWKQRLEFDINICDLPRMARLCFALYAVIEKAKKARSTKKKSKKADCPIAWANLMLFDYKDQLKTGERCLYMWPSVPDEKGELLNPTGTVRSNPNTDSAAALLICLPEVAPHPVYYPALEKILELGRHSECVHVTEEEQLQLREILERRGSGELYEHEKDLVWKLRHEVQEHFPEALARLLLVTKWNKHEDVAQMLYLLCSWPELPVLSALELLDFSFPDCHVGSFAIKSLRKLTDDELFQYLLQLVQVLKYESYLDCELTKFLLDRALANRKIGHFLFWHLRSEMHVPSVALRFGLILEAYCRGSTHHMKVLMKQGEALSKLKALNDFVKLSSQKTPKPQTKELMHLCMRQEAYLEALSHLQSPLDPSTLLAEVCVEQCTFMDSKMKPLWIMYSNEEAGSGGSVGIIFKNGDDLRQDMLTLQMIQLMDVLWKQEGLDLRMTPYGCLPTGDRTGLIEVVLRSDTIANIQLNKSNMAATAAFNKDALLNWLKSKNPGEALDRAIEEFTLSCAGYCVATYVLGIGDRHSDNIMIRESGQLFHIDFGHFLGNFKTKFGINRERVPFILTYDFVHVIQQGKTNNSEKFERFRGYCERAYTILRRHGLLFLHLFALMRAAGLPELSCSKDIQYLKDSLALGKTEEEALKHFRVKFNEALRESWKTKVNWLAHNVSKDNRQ

[7] = system: THP-1; test: Inhibition of CSF-1-induced PKB/Akt phosphorylation in THP1 cells; conditions: Homo sapiens
[8] = system: THP-1; test: Inhibition of MCP1-induced PKB/Akt phosphorylation in THP1 cells; assay type: functional, cell-based; conditions: Homo sapiens
Summary of the method: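 THP-1 monocytes starved 3 h in serum-free medium and pretreated with inhibitor or DMSO (15 min in methods; 20 min in figure legend). Stimulated with 100 nM MCP-1/CCL2 for 30 s, or with 50 ng/mL CSF-1 for 5 min. Phospho-Ser-473 and total Akt detected by Western blot and quantified.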

[9] = system: THP-1; test: Inhibition of MCP1-induced chemotaxis of THP1 cells; assay type: functional, cell-based; conditions: Homo sapiens
[10] = system: Mast cell; test: Inhibition of SCF-induced PKB/Akt phosphorylation in mouse mast cells at 20 uM; assay type: functional, cell-based
Summary of the method: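 Bone marrow mast cells from 4- to 8-week-old wild-type mice, derived ≥4 weeks in 20 ng/mL SCF plus 20 ng/mL IL-3 and confirmed c-kit+ by FACS. Cells at 2.5 × 10^6/mL starved 24 h without SCF/IL-3, preincubated 20 min with compound or 1% DMSO, stimulated 15 min at 37 °C with 20 ng/mL SCF. Fixed in 1.5% paraformaldehyde, permeabilized with 0.2% Triton X-100, phospho-Ser-473 Akt read by FACS.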

[11] = target: Phosphatidylinositol 4,5-bisphosphate 3-kinase catalytic subunit beta isoform (Homo sapiens, UniProt P42338); test: Inhibition of human PI3Kbeta
Phosphatidylinositol 4,5-bisphosphate 3-kinase catalytic subunit beta isoform, sequence (P42338 whole entry, canonical isoform): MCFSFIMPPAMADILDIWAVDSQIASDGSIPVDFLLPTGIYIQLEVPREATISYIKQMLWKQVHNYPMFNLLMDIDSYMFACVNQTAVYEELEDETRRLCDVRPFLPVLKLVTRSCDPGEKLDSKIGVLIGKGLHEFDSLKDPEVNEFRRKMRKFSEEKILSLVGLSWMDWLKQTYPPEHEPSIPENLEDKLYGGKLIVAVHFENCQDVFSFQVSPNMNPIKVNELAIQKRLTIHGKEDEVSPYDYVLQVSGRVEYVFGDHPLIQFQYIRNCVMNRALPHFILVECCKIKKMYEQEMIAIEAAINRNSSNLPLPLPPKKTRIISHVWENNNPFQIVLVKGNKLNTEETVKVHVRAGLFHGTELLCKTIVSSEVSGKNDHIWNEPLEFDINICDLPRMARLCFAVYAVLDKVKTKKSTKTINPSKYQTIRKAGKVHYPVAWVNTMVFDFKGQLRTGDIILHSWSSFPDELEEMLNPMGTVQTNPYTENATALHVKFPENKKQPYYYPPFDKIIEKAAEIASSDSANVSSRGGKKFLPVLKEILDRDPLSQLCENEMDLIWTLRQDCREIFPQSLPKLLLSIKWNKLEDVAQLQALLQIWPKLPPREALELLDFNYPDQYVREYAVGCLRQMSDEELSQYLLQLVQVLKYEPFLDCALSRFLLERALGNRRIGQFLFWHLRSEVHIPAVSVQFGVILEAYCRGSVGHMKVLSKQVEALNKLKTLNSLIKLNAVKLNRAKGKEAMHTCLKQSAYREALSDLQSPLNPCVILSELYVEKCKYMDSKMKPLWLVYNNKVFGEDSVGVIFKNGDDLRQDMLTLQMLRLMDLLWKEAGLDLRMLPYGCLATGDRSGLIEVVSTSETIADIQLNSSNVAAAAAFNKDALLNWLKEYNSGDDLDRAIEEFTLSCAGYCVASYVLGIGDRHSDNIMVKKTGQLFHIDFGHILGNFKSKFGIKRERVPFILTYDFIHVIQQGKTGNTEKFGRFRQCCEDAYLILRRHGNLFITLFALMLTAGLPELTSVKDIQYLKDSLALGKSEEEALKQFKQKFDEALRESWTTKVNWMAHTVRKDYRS

| IC50 [2] | IC50 [3] | SMILES | other results |
| --- | --- | --- | --- |
| 4300 nM | – | O=C1NC(=O)/C(=C/c2ccc(-c3cccc(C(=O)O)c3)o2)S1 | – |
| 380 nM | 3600 nM | O=C1NC(=O)/C(=C/c2ccc(-c3ccc(O)cc3)o2)S1 | – |
| 13500 nM | – | COC(=O)c1cccc(-c2ccc(/C=C3\SC(=O)NC3=O)o2)c1 | – |
| 20000 nM | – | O=C1NC(=O)/C(=C/c2ccc(-c3ccc([N+](=O)[O-])o3)o2)S1 | – |
| 3800 nM | – | O=C1NC(=O)/C(=C/c2ccc(-c3ccc(F)cc3F)o2)S1 | – |
| 39 nM | 500 nM | Cc1ccc(O)c(-c2ccc(/C=C3\SC(=O)NC3=O)o2)c1 | IC50 [1]: 1060 nM; pKa [5]: 9.7 |
| 20 nM | 100 nM | O=C1NC(=O)/C(=C/c2ccc(-c3cc(O)ccc3O)o2)S1 | – |
| 20000 nM | 20000 nM | O=C1NC(=O)/C(=C/c2ccc(-c3ccc4c(c3)OCO4)o2)S1 | – |
| 20000 nM | – | O=C1NC(=O)/C(=C/c2ccc(-c3ccccc3)o2)S1 | – |
| 290 nM | 1800 nM | O=C1NC(=O)/C(=C/c2ccc(-c3cccc(O)c3)o2)S1 | – |
| 43 nM | 545 nM | O=C1NC(=O)/C(=C/c2ccc(-c3cc(Cl)ccc3O)o2)S1 | pKa [5]: 8.9 |
| 2600 nM | – | COc1cccc(-c2ccc(/C=C3\SC(=O)NC3=O)o2)c1 | – |
| 37 nM | 455 nM | O=C1NC(=O)/C(=C/c2ccc(-c3cc(F)ccc3O)o2)S1 | IC50 [1]: 1710 nM; pKa [5]: 9.1 |
| 20 nM | 190 nM | O=C1NC(=O)/C(=C/c2ccc(-c3ccc(O)cc3O)o2)S1 | IC50 [1]: 3490 nM; pKa [5]: 8.7 |
| 260 nM | 1000 nM | O=C1NC(=O)/C(=C/c2ccc(-c3ccc(O)cc3F)o2)S1 | – |
| 840 nM | – | O=C1NC(=O)/C(=C/c2ccc(-c3ccoc3)o2)S1 | – |
| 950 nM | 630 nM | O=C1NC(=O)/C(=C/c2ccc(-c3cccnc3)o2)S1 | – |

The remaining lines, values behind:

| SMILES | IC50 [2] | IC50 [3] | other results |
| --- | --- | --- | --- |
| O=C1NC(=O)/C(=C/c2ccc(-c3cc(F)cc(F)c3O)s2)S1 | 29 nM | 340 nM | IC50 [1]: 1390 nM |
| O=C1NC(=O)/C(=C/c2ccc(-c3ccccc3Cl)o2)S1 | 20000 nM | – | – |
| O=C1NC(=O)/C(=C/c2ccc(-c3cccc([N+](=O)[O-])c3O)o2)S1 | 80 nM | 1250 nM | – |
| O=C1NC(=O)/C(=C/c2ccc(-c3ccc(F)cc3O)s2)S1 | – | – | inhibition [4]: 4% |
| Nc1ccc([N+](=O)[O-])cc1-c1ccc(/C=C2\SC(=O)NC2=O)o1 | – | – | inhibition [4]: 18% |
| O=C1NC(=S)S/C1=C\c1ccc(-c2cc([N+](=O)[O-])ccc2O)o1 | 200 nM | 600 nM | – |
| COC(=O)c1ccccc1-c1ccc(/C=C2\SC(=O)NC2=O)o1 | – | – | inhibition [4]: 2% |
| COC(=O)c1ccc(-c2ccc(/C=C3\SC(=O)NC3=O)o2)c(O)c1 | 29 nM | 210 nM | IC50 [1]: 720 nM; pKa [5]: 8.7 |
| O=C1NC(=O)/C(=C/c2ccc(-c3cccc4cccnc34)o2)S1 | – | – | inhibition [4]: 17% |
| O=C1NC(=O)/C(=C/c2ccc(-c3cc(C(=O)O)ccc3O)o2)S1 | 530 nM | 1350 nM | pKa [5]: 8.6 |
| O=C(O)Cc1cccc(-c2ccc(/C=C3\SC(=O)NC3=O)o2)c1 | – | – | inhibition [4]: 15% |
| O=c1cc(N2CCOCC2)oc2c(-c3ccccc3)cccc12 [LY-294002] | – | – | IC50 [6]: 1330 nM; IC50 [1]: 10000 nM; IC50 [7]: 1010 nM; IC50 [8]: 1650 nM; IC50 [9]: 37000 nM; Activity [10]: Active |
| O=C1NC(=O)/C(=C/c2ccc(-c3cccc([N+](=O)[O-])c3)o2)S1 | – | – | inhibition [4]: 24% |
| N#Cc1ccc(O)c(-c2ccc(/C=C3\SC(=O)NC3=O)o2)c1 | 40 nM | 220 nM | pKa [5]: 7.3 |
| O=C1NC(=S)S/C1=C\c1ccc(-c2ccc([N+](=O)[O-])cc2Br)o1 | 3600 nM | – | – |
| CC(=O)Nc1ccccc1-c1ccc(/C=C2\SC(=O)NC2=O)o1 | – | – | inhibition [4]: 24% |
| O=C1NC(=O)/C(=C/c2ccc(-c3cc(OC(F)(F)F)ccc3O)o2)S1 | 56 nM | 600 nM | IC50 [1]: 880 nM; pKa [5]: 8.7 |
| O=C(O)Cc1ccccc1-c1ccc(/C=C2\SC(=O)NC2=O)o1 | – | – | inhibition [4]: 12% |
| O=C1NC(=O)/C(=C/c2ccc(-c3ccccc3C(=O)O)o2)S1 | – | – | inhibition [4]: 4% |
| O=C1NC(=O)/C(=C/c2ccc(-c3ccccc3F)o2)S1 | 1200 nM | – | – |
| O=C1NC(=O)/C(=C/c2ccc(-c3ccccc3O)o2)S1 | 30 nM | 330 nM | IC50 [6]: > 5000 nM; IC50 [1]: 810 nM; IC50 [11]: 20000 nM; pKa [5]: 9.5 |
| COc1cc(F)ccc1-c1ccc(/C=C2\SC(=O)NC2=O)o1 | – | – | inhibition [4]: 11% |
| O=C1NC(=S)S/C1=C\c1ccc(-c2cccc(C(=O)O)c2)o1 | 920 nM | > 20000 nM | – |
| O=C1NC(=O)/C(=C/c2ccc(-c3ccccn3)o2)S1 | 110 nM | 185 nM | IC50 [1]: 3650 nM |
| O=C1NC(=O)/C(=C/c2ccc(-c3ccccc3O)s2)S1 | – | – | inhibition [4]: 27% |
| COc1ccccc1-c1ccc(/C=C2\SC(=O)NC2=O)o1 | – | – | inhibition [4]: 44% |
